Compound activity (PubChem)
KCNQ1 pot – potentiators or activators of human KCNQ1 potassium channel. CHO-K1 KCNQ1, thallium flux FluxOR fluorescence; active compounds read high. 310,000 compounds, 0.35% hits. B-score at 10 µM. P51787. AID 2648;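 active = fluorescence ratio B-score, a plate-corrected score, at least three library SD, with initial intensity B-score within 5 SD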
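Assay system: CHO-K1 cells stably expressing KCNQ1; Medium: assay buffer with matched DMSO; Also added: K+/Tl+ depolarizing stimulus; Dosing: single dose; Timing: dye 90 min, compound 20 min, room temperature; Measured by: kinetic FluxOR thallium fluorescence, 10-s 1-Hz baseline, 110-s post-stimulus read; Read-out: peak-minus-minimum fluorescence over initial fluorescence, negative-control normalized, B-scored.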
KCNK3 inh – human KCNK3 channel inhibition, primary screen | O14649 | B-score at 10 µM | 340,000 compounds, 0.84% hits | CHO-KCNK3 thallium flux, FluxOR fluorescence; active compounds read low;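 active = B-score under library mean minus 4 SD, starting fluorescence ratio at most library mean plus 5 SD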;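 note: more negative B-score means stronger inhibition of thallium flux through KCNK3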
Target sequence (O14649 whole entry, looked up): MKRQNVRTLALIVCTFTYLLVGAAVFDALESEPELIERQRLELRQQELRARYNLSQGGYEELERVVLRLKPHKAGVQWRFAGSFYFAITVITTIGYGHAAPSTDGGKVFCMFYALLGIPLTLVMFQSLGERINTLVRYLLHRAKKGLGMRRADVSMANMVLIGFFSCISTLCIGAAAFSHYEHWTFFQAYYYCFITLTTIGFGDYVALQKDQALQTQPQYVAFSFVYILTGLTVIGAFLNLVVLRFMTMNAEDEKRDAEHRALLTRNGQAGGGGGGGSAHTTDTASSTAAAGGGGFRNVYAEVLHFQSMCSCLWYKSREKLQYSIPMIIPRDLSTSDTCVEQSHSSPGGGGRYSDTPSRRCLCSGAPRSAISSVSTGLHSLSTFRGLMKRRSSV
KCNQ1 block – blocks the human KCNQ1 potassium channel. P51787. CHO-K1 KCNQ1, FluxOR thallium flux fluorescence; active compounds read high. B-score at 10 µM. 310,000 compounds, 1.3% hits. AID 2642;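 active = compounds whose thallium flux B-score, printed positive for inhibition, exceeds three library SD while starting fluorescence stays within three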;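 note: channel opened by potassium depolarization with thallium stimulus after 20 min compound exposure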
hERG rescue – hERG (human) protection from proarrhythmic block. Q12809. CHO-hERG, FluxOR thallium flux, dofetilide IC70 present. 310,000 compounds, 0.51% hits. activation (rescue from dofetilide block), less the hit threshold, % at 10 µM;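 active = activation above the mean of controls blocked by dofetilide plus 5 SD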;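 note: thallium influx through hERG after potassium depolarization seen as dye fluorescence rise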
KCNK9 block – human KCNK9 channel inhibition; B-score at 10 µM; HEK293 KCNK9, FluxOR thallium flux fluorescence; active compounds read low; 310,000 compounds, 1.2% hits;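 active = ratio B-score over 3 SD below the library mean, with starting fluorescence within 5 SD of its mean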;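 note: negative B-score means less thallium flux so channel inhibition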
Kir21 inh – blocks the mouse Kir2.1 inward-rectifier potassium channel; P35561; HEK293-Kir2.1, FluxOR thallium flux fluorescence; active compounds read low; B-score at 10 µM; 310,000 compounds, 0.85% hits; AID 1672;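 active = fluorescence ratio B-score at or below minus 3 SD of library scores, with starting-brightness B-score within 2 SD, cut at about -4.2 in these data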;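 note: channel flux triggered by added potassium and thallium sulfate stimulus; B-score of peak minus minimum fluorescence over baseline after thallium stimulus; more negative B-score means stronger Kir2.1 block with less thallium influx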
Large screens that a line does not name were inactive. Rows were chosen to be rich in hits. Some 3.7% of all compounds tested hit in one or more screens of this group.

CCOC(=O)Cn1c(S(=O)(=O)Cc2ccc(Cl)cc2)nc(-c2ccccc2)c1-c1ccccc1	KCNK9 block -6.76
CCCc1c(C)nc2ccc(OC)cc2c1SCCC(=O)O	none
Cc1cccc(CN2C(=O)/C(=C\c3ccc(C(=O)NCCCN4CCN(C)CC4)cc3)Oc3ccccc32)c1	none
Cc1ccccc1OCc1nc2ccccc2c(=O)n1/N=C/c1ccco1	KCNK9 block -6.9
O=C(Cc1cn(Cc2cccc(Cl)c2)c2ccccc12)N1CCCC1	Kir21 inh -5.24
Cc1cc(S(=O)(=O)N2CCN=C2c2ccccc2)ccc1F	Kir21 inh -4.7
CC(C)[C@H](NC(=O)[C@@H]1Cc2ccccc2CN1)C(=O)Nc1ccc2c(c1)OCO2	none
OCCN(CCO)c1ccc(C(c2ccccc2Cl)c2ccc(N(CCO)CCO)cc2Cl)c(Cl)c1	KCNQ1 pot 11
Cc1ccc(NC(=O)N(Cc2cccnc2)Cc2ccco2)cc1C	none
Cc1nn2c(NCC(C)C)c3c(nc2c1-c1ccccc1)CCC3	none
CC(Sc1ccsc1[N+](=O)[O-])C(=O)NCc1ccco1 (centres undefined)	KCNK9 block -7.7
CCC(C)c1ccccc1N1CC(C(=O)Nc2cccc(S(=O)(=O)N3CCOCC3)c2)CC1=O (centres undefined)	none
O=C(NCCCO)C(=O)Nc1cc2c3c(c1)CCC(=O)N3CCC2	none
CCOC(=O)c1sc2nccc(N(C)C)c2c1N=CNOCc1ccccc1	none (no result: KCNQ1 pot, KCNQ1 block, hERG rescue, KCNK9 block, Kir21 inh)
Cc1ccc(C)c(NC(=O)C(=O)NCC2CCCN2S(=O)(=O)c2cccs2)c1 (centres undefined)	KCNK9 block -7.2
CC(N=c1ccccn1C(=O)Nc1cccc(C(F)(F)F)c1)c1ccco1 (centres undefined)	KCNQ1 block 9
CN(/N=C/c1cc(Cl)cc(Cl)c1O)C(=S)NC(C)(C)C	KCNQ1 block 13
O=C(c1ccc(-c2ccccc2Cl)s1)N1CCOCC1	none
CCOc1ccc(NC(=S)NC(=O)c2c(Cl)cnn2CC)c([N+](=O)[O-])c1	none
C=CCNc1nnc(SCC(=O)N2CCC(C(N)=O)CC2)s1	KCNQ1 pot 9
Cc1cc(-c2nn(-c3ccccc3F)cc2CN2CCN(c3ccncc3)CC2)c(C)s1	Kir21 inh -4.45
O=C(CNc1cccc([N+](=O)[O-])c1)N/N=C/c1ccc(F)cc1	hERG rescue 9.9
CCn1c2c(c(=N)c3c1CCC3)CCC2	none
O=C(CSc1nnc(C2CC2)n1C1CC1)c1ccc(Br)s1	none (no result: KCNQ1 pot, KCNQ1 block, hERG rescue, KCNK9 block, Kir21 inh)
CCOC(=O)C1=C(C)N=C2SCCC(=O)N2C1c1cc(Br)ccc1OC (centres undefined)	none
COc1ccc(CC(=O)NCC(C)(C)N2CCOCC2)cc1	none
NC1=NC(=Nc2ccccc2)c2ccccc21	none
O=C(NNc1c2ccccc2nc2ccccc12)C12CC3CC(CC(C3)C1)C2	none
Fc1ccc(CSc2nnc(-c3cnccn3)n2Cc2ccco2)cc1	none
Cc1cc(C)nc(SCc2ccc(C(=O)N/N=C/c3ccco3)cc2)n1	Kir21 inh -4.3
CCOc1ccc(NC(=O)CN(C)C(=O)C2CC(=O)N(c3cccc(SC)c3)C2)cc1OCC (centres undefined)	none (no result: KCNQ1 pot, KCNQ1 block, hERG rescue, KCNK9 block, Kir21 inh)
CCc1ccc(C(O)(CNCc2ccccc2)c2ccccc2)cc1 (centres undefined)	Kir21 inh -8.9
O=C(Nc1cccnc1)c1ccc(COc2ccccc2Br)o1	hERG rescue 22
Cc1ccc(C(C)C)cc1S(=O)(=O)NCc1ccccn1	Kir21 inh -5.83
Cc1cccn2c(=O)c3cc(C(=O)N4c5ccccc5CC4C)n(C)c3nc12 (centres undefined)	hERG rescue 9.2
O=C(CCNS(=O)(=O)c1ccccc1F)N1CCN(S(=O)(=O)c2cccc(F)c2)CC1	none
OC(COc1ccc2cc(Br)ccc2c1)CN1CCCC1 (centres undefined)	Kir21 inh -6.8
Cc1ccc(NC(=S)Nc2ccc(S(=O)(=O)Nc3ncccn3)cc2)cc1Cl	KCNQ1 block 10 (no result: KCNK3 inh)
O=C1CN(C(=O)COC(=O)c2cc(S(=O)(=O)N3CCOCC3)ccc2Cl)c2ccccc2N1	none
COc1ccc(-c2cc(C(F)(F)F)nc(S(C)(=O)=O)n2)cc1	KCNQ1 block 6
Cc1ccc(NS(=O)(=O)c2cc(C(=O)Nc3cccc([N+](=O)[O-])c3)ccc2C)cc1	KCNK9 block -6.8
COc1ccc(N(CC(=O)Nc2cccnc2)S(=O)(=O)c2ccccc2)cc1Cl	none
Cc1ccccc1OCC(O)CNC1CCC(NCC(O)COc2ccccc2C)CC1 (centres undefined)	Kir21 inh -5.5
Cc1cccc2c1-c1sc(C(=O)Nc3cccnc3)cc1CO2	KCNK9 block -7.21
O=C(Cc1nc2ccccc2[nH]1)c1cccc([N+](=O)[O-])c1	KCNQ1 block 8
CC(C)CC(=O)Nc1ccc2oc(-c3ccncc3)nc2c1	none
CC(Cc1cccs1)NC(=O)Nc1ccc(F)cc1 (centres undefined)	KCNK9 block -6.6
CCOc1ccc(N2CC(C(=O)Nc3ccc4c(c3)OCCO4)CC2=O)cc1 (centres undefined)	none
O=C(Nc1ccc(Cc2ccncc2)cc1)c1cccc([N+](=O)[O-])c1	hERG rescue 9.8
CCOP(=O)(Nc1cccc2oc(=O)c3ccccc3c12)OCC	none (no result: KCNQ1 pot, KCNQ1 block, hERG rescue, KCNK9 block, Kir21 inh)
CCOc1ccc(C(=O)Nc2ccc(C(=O)N3CCOCC3)cc2)c(OCC)c1	none
O=C(COC(=O)c1c2c(nc3ccccc13)/C(=C\c1ccco1)CC2)NC1CCCC1	KCNK3 inh -9.4 (no result: KCNQ1 pot, KCNQ1 block, hERG rescue, KCNK9 block, Kir21 inh)
CC(C)OC(=O)CC(=O)CSc1nc2c(c(-c3cccs3)c1C#N)CCC2	none
O=C(c1cc(COc2ccc(F)cc2Cl)on1)N1CCSCC1	none
Cc1ccc(Cl)c(NC(=O)CSc2n[nH]c(=O)n2C2CC2)c1Cl	none (no result: KCNQ1 pot, KCNQ1 block, hERG rescue, KCNK9 block, Kir21 inh)
COc1ccc2cc(C(=O)N3CCCC(Nc4ccc(F)cc4)C3)n(C)c2c1 (centres undefined)	Kir21 inh -4.9
CCCCn1nc2cc(C(=O)NCc3ccc(C(F)(F)F)cc3C(F)(F)F)ccc2c1OCC	KCNQ1 block 6
Cc1cccn2c(/C=N/OCc3ccc(F)cc3)c(-c3ccc(Cl)cc3)nc12	KCNK9 block -7.8
COC(=O)c1ccc(C2N=C(c3cccs3)CC(c3ccccc3O)N2)cc1 (centres undefined)	KCNQ1 block 7
COc1ccc(S(=O)(=O)N(C)C)cc1NC(=O)CSC(C)C(=O)Nc1cc(C)on1 (centres undefined)	none (no result: KCNQ1 pot, KCNQ1 block, hERG rescue, KCNK9 block, Kir21 inh)
COc1ccc(S(=O)(=O)N2CCCc3ccccc32)cc1OC	Kir21 inh -5.3
O=c1oc(-c2ccccc2)nc2c1C1(CCCCC1)Cc1ccccc1-2	none
C[C@H](NS(=O)(=O)OCC(Cl)(Cl)Cl)C1CC1c1ccccc1 (some centres undefined)	KCNQ1 block 6
CC(NC(=O)c1cccc(N(C)C)c1)c1ccc(-n2ccnc2)cc1 (centres undefined)	none
